A3A deaminase: blocks human APOBEC3A ssDNA deamination | P31941 | recombinant A3A, FAM/TAMRA ssDNA deamination fluorescence | inhibition, % at 20 µM | 330,000 tested, 0.41% active | AID 493011;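 active = at least 40% inhibition at 20 µM here, with at most 30% in a related deaminase screen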
PfG6PD inh: PfG6PD (Plasmodium falciparum) enzyme inhibition | PfGluPho enzyme, NADPH resazurin-diaphorase fluorescence | inhibition, % at 20 µM | 350,000 tested, 0.78% active | AID 504690;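 active = inhibition reaching at least a set limit at 20 µM in the primary screen, cut at about 59% in these data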
HKDC1 inh: HKDC1 (human) hexokinase inhibition; Q2TB90; recombinant HKDC1, G6PDH/diaphorase resazurin coupled fluorescence; inhibition, % at 20 µM; 340,000 tested, 0.16% active; AID 493160;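 active = inhibition above about 35% when tested at 20 µM, limit read from the data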
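Assay system – recombinant HKDC1 (HK5) hexokinase enzyme, produced in-house · Input – HKDC1 at 5 µg/mL · Reagent – glucose plus 1 mM ATP as hexokinase substrates · Timing – 90 min reaction incubation at room temperature, dark · Measured by – G6PDH/diaphorase-coupled fluorescence, 1 mM NADP, 100 µM resazurin, 525/613 nm · Benchmarks – DMSO-enzyme wells negative, buffer-substituted wells positive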
A3G deaminase: APOBEC3G (human) deaminase inhibition | 330,000 tested, 0.28% active | Q9HC16 | inhibition, % at 20 µM | recombinant A3G, ssDNA deamination FAM/TAMRA fluorescence | AID 493012;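 active = inhibition of at least 40% at 20 µM, with no more than 30% in the related APOBEC3A deaminase screen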
Target sequence (Q9HC16 whole entry, looked up): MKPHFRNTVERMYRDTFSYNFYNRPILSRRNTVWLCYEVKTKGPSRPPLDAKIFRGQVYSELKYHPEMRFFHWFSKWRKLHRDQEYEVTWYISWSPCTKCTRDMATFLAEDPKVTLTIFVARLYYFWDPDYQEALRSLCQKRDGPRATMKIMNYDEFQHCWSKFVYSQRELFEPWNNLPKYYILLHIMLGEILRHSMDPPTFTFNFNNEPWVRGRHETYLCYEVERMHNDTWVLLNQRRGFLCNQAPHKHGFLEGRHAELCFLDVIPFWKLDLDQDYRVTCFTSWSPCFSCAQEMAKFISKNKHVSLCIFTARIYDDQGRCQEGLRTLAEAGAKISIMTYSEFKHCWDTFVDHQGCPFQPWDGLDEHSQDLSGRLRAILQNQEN
hiPSC survival: hiPSC single-cell survival enhancement; survival enhancement, % at 20 µM; ATPlite luminescence; 100% = ROCK inhibitor wells, 0% = DMSO; 360,000 tested, 0.044% active; in the data active = survival enhancement above about 18%;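 note: cells exposed to compounds for 16 hours before the ATP read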
PfG6PD confirm: PfG6PD inhibition, single-dose confirmed. shares compounds with PfG6PD inh. recombinant PfGluPho, NADPH-diaphorase-resazurin fluorescence. inhibition, % at 20 µM. 2,400 tested, 34% active;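 active = inhibition of at least 50% at 20 µM in any single replicate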
Diaph ctr 10uM: inhibits diaphorase or oxidizes, flagging false PfG6PD hits. shares compounds with PfG6PD inh. diaphorase-coupled resazurin reduction, fluorescence, NADPH 10 uM. inhibition, % at 20 µM. 820 tested, 39% active. AID 504862;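 active = average inhibition reaching 50% or more with the compound at 20 µM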;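 note: resorufin red fluorescence formed as diaphorase reduces resazurin using NADPH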
Diaphorase 30uM: counter-screen for P. falciparum G6PD inhibitors: diaphorase inhibitors, oxidizers; 820 tested, 29% active; Diaphorase/resazurin coupled assay, resorufin fluorescence, 30 uM NADPH; shares compounds with PfG6PD inh; inhibition, % at 20 µM; AID 504863;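 active = inhibition averaging 50% or more, tested at 20 µM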
Each line names hits and unclear results; the compound was inactive in the other large screens (follow-up assays come after a bar, where shown). An excerpt weighted towards active compounds, which were near 1.4% of everything screened.

Cc1ccc(NC(=O)COC(=O)CCOc2ccccc2C)cc1	none
Cc1ccc(/C=C/C(=O)Nc2ccc(Oc3ccccc3)cc2)o1	PfG6PD inh 60.8 (no result: A3A deaminase, A3G deaminase) | PfG6PD confirm inactive
O=C(c1cc(-c2ccccc2)nc2ccccc12)N1CCN(C2CCS(=O)(=O)C2)CC1 (stereo not drawn)	none
O=C(COc1cccc(F)c1)Nc1nc(-c2ccccn2)cs1	PfG6PD inh 61.5 (no result: A3A deaminase, HKDC1 inh, A3G deaminase) | PfG6PD confirm inactive
CC(=O)Nc1ccc(C(=O)Nc2nc(-c3cccnc3)cs2)cc1	PfG6PD inh 60.1 | PfG6PD confirm inactive
CC(=O)C(Sc1ncnc2c1nnn2-c1ccc(F)cc1)C(=O)N(C)C (stereo not drawn)	PfG6PD inh 62 (no result: hiPSC survival) | PfG6PD confirm inactive
COc1ccc(/C=N/Nc2ccc([N+](=O)[O-])cc2)cc1O	PfG6PD inh 80.6 | PfG6PD confirm inactive
CCN(CC)c1ccc(/C=C2\CCC(/C=C(/C#N)C(=O)Nc3ccccc3F)=C2N2CCOCC2)cc1	PfG6PD inh 70 (no result: A3A deaminase, A3G deaminase) | PfG6PD confirm inactive
COC(=O)/C(=N/Nc1ccccc1)N1CCCc2ccccc21	none | PfG6PD confirm inactive
Cc1n[nH]c(=S)n(/N=C/c2cccc([N+](=O)[O-])c2)c1=O	none
Cc1ccccc1[C@H](NC1c2ccccc2C=Cc2ccccc21)P(=O)(c1ccccc1)c1ccccc1	none (no result: A3A deaminase, PfG6PD inh, HKDC1 inh, A3G deaminase)
Cc1ccc(C(=O)c2coc3ccc(O)c(Cl)c23)cc1	PfG6PD inh 62.8 | PfG6PD confirm inactive
FC(F)(F)c1cc(CCN2CCNC[C@@H]2c2ccccc2)cc(C(F)(F)F)c1	none
[NH-]c1ncnc2c1N=C[N+]2=CC=CCO	none (no result: A3A deaminase, A3G deaminase)
CN1C(=O)CSc2ccc(NC(=O)N3CCc4ccccc43)cc21	PfG6PD inh 86.8 | PfG6PD confirm 59.5 | Diaph ctr 10uM inactive | Diaphorase 30uM inactive
CC(=O)Nc1ccc(NC(=O)c2cc(C3CC3)nc3c2cnn3C(C)C)cc1	none
O=C1CC2(CCN(C(=O)c3cccc(Br)c3)CC2)Oc2ccccc21	none
Cc1cccc(C)c1NC(=O)CN(Cc1ccccc1)Cc1ccccc1	none (no result: A3A deaminase, PfG6PD inh, HKDC1 inh, A3G deaminase)
O=C(c1ccccc1)c1ccccc1N1C(=O)C=CC1=O	none
COc1ccc([C@H]2C(C#N)=C([S-])N[C@](C)(O)[C@@H]2[n+]2ccccc2)cc1	PfG6PD inh 69.3 (no result: A3A deaminase, A3G deaminase) | PfG6PD confirm inactive
COc1cc(/C=N/Nc2nncn2N)ccc1OCc1c(C)no[n+]1[O-]	PfG6PD inh 82.1 | PfG6PD confirm 62.7 | Diaph ctr 10uM inactive | Diaphorase 30uM inactive
COc1ccc(Cc2nc3ccc(C(=O)NC4CCOC4)cc3o2)cc1 (stereo not drawn)	none
CCOC(=O)c1[nH]c(C)c(C(=O)OCC(=O)NCc2ccc(OC)cc2)c1C	none
CC1(C)Cc2nc3oc4c(NCc5ccccc5)ncnc4c3cc2CO1	none
Cc1ccccc1-c1ccc(C(=O)Nc2cccc(F)c2)o1	PfG6PD inh 68.5 | PfG6PD confirm inactive
CC(C)(C)C(=O)NC(=S)NNC(=O)c1ccc(Cl)cc1Cl	none
NS(=O)(=O)c1cccnc1Nc1cccc(Cl)c1Cl	PfG6PD inh 62 | PfG6PD confirm inactive
COc1ccc2c(c1)CCO[C@]21O[C@H](CCO)C[C@H](O)[C@H]1O	none (no result: A3A deaminase, HKDC1 inh, A3G deaminase)
Nc1nnc(SCC(=O)Nc2ccc(N3CCOCC3)c(Cl)c2)s1	none
CCc1nnc(N/N=C\c2ccc(OC(C)=O)c(OC)c2)n1N	none
N#CC1=C(N)Oc2c(O)cc3ccccc3c2C1c1ccsc1 (stereo not drawn)	PfG6PD inh 91.8 | PfG6PD confirm 68.9 | Diaph ctr 10uM 63.8 | Diaphorase 30uM inactive
Cc1ccc(-c2nc3n(n2)Cc2ccccc2-3)cc1	PfG6PD inh 77 | PfG6PD confirm inactive
O=C1C=C(NCCc2cc(Br)c(O)c(Br)c2)C(=O)c2ncccc21	PfG6PD inh 115.4 (no result: A3A deaminase, A3G deaminase) | PfG6PD confirm 100.8 | Diaph ctr 10uM inactive | Diaphorase 30uM inactive
COc1cccc(N2[C@@H](CC(=O)O)c3cc(C(F)(F)F)ccc3S2(=O)=O)c1	PfG6PD inh 71.9 | PfG6PD confirm inactive
O=C(CNS(=O)(=O)/C=C/c1ccccc1)OC1CCOC1=O (stereo not drawn)	none
O=C(NCCNC(=O)c1ccc(Cl)cc1Cl)c1cnccn1	none
Clc1ccc(-c2nc3ccc(Cl)cn3c2Cc2ccccc2)cc1	PfG6PD inh 102 (no result: A3A deaminase, HKDC1 inh, A3G deaminase) | PfG6PD confirm inactive
Cc1ccc(-c2cc(C(=O)N3CCN(c4ncccn4)CC3)c3cc(Br)ccc3n2)o1	PfG6PD inh 61.6 | PfG6PD confirm inactive
